Screening results as filed in PubChem BioAssay.
GPR7 antag – blocks human GPR7 receptor signaling. P48145. GPR7-expressing cells, fluorescence antagonist assay. actives 1.1% (n = 290,000). inhibition, % at 4.4 µM. AID 1861; in the data active = inhibition above about 16%, passing the limit was not always enough;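 also: cells stimulated with the agonist NPW; 0% = agonist with vehicle and 100% = vehicle without agonist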
Target sequence (P48145 whole entry, looked up): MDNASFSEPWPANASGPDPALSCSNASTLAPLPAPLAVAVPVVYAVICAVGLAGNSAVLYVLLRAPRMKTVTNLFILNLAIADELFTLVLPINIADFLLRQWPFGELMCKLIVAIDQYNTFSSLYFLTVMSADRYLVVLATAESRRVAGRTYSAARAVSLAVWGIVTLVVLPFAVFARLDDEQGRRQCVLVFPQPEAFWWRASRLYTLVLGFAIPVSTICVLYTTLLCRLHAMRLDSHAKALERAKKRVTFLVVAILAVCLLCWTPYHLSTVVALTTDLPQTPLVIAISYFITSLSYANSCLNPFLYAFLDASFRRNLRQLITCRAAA
TAAR1 agonist – agonists of human TAAR1; actives 0.99% (n = 360,000); CHO RD-HGA16 TAAR1, Fluo-8 calcium fluorescence; vehicle wells 0%, saturating PEA agonist 100%; activation, % at 3 µM;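 active = activation above the mean activation of all test compounds in the run plus 3 SD, cut at about 38% in these data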
Target sequence (Q96RJ0 whole entry, looked up): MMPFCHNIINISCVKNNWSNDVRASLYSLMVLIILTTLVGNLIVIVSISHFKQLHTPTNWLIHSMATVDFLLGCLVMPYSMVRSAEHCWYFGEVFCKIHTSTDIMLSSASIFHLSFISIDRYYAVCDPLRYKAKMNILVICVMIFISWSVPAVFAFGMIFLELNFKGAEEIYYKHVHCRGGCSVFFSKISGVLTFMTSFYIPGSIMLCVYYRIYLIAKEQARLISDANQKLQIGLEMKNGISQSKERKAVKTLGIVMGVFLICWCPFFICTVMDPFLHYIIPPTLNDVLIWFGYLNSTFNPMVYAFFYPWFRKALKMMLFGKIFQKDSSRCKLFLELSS
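System: CHO-derived RD-HGA16 cells with stable Gα16 and human TAAR1 / Times: 17-24 h plating, Fluo-8 75 min 37 °C, 30 min RT / Technique: calcium-sensitive Fluo-8 signal, excitation 470-495, emission 515-575 nm / Measure: % activation relative to PEA EC100 response / Benchmarks: DMSO and PEA EC100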
TAAR1 antagonist – human TAAR1 antagonism; CHO RD-HGA16 TAAR1, Fluo-8 calcium fluorescence, antagonist; inhibition, % at 3 µM; actives 1.5% (n = 360,000); AID 624466;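 active = inhibition above a per-plate cutoff, the mean inhibition of test compounds on that plate plus 3 SD, cut at about 49% in these data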;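 also: 0% = DMSO plus EC80 beta-PEA response and 100% = DMSO alone without agonist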
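Test system: CHO RD-HGA16 cells bearing hTAAR1 | Reagent: β-PEA, EC80 | Compound dosing: 3 µM, single point | Schedule: Dye loading 75 min at 37 °C, then 30 min room temperature | Signal: Calcium fluorescence with Fluo-8 | Evaluation: Percent inhibition of PEA-evoked calcium signal, max/basal emission ratio | Control set: DMSO-only wells and EC80 β-PEA-stimulated wells | Repeats: Singlicate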
OX1R antag-1 – OX1R (human) antagonism. OX1R-expressing cells, FRET antagonist read-out. AID 485270. actives 1.8% (n = 330,000). O43613. inhibition, % at 6.6 µM; in the data active = inhibition mostly above about 38%, no sharp cut-off; inactive = mostly below about 40%;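 also: 0% = agonist challenge alone and 100% = reference antagonist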
OX1R antag-2 – blocks the human orexin 1 receptor; CHO/OX1R cells, Fluo-8 calcium fluorescence, orexin A; inhibition, % at 5 µM; actives 0.43% (n = 330,000);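 active = inhibition above its plate's threshold, mean inhibition of all tested compounds on the plate plus 3 SD, cut at about 37% in these data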;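 also: 0% = orexin A challenge wells and 100% = SB-334867-A antagonist wells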
CHO parental Ca – counter-screen: ATP calcium response change in parental CHO cells | inhibition, % at 5.6 µM | parental CHO-K1, ATP-induced calcium, Fluo-8 fluorescence | actives 0.63% (n = 330,000);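 active = inhibition above that plate's mean sample inhibition plus 3 SD, cut at about 26% in these data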;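 also: 0% = ATP-challenged DMSO wells and 100% = DMSO wells without ATP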
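Test system: untransfected parental CHO cell line; also added: ATP stimulus; dosing: 5.6 µM, single dose; signal: calcium-sensitive Fluo-8 fluorescence; measure: percent inhibition of ATP-evoked calcium rise, normalized to controls; benchmarks: low control ATP plus DMSO, high control DMSO only; replication: one well per compound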
GPR7 antag cf – human GPR7 antagonism, confirmation assay; shares compounds with GPR7 antag; GPR7-expressing cells, calcium fluorescence antagonist mode; inhibition, % at 4.4 µM; actives 52% (n = 2,400); AID 1952; in the data active = inhibition above about 24%;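 also: stimulated with the GPR7 agonist NPW; 0% = agonist plus vehicle and 100% = vehicle alone without agonist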
MCHR1 antagonist – antagonizes human MCHR1, a GPR7 antagonist counter-screen; AID 2148; MCHR1-expressing cells, fluorescence antagonist assay; inhibition, % at 4.4 µM; shares compounds with GPR7 antag; actives 62% (n = 2,400); in the data active = inhibition above about 22%;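 also: 0% = vehicle with agonist and 100% = vehicle without agonist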
Active calls of the source: *; x = no result shown. An excerpt weighted towards active compounds, which were near 4.6% of everything screened.

SMILES | GPR7 antag | TAAR1 agonist | TAAR1 antagonist | OX1R antag-1 | OX1R antag-2 | CHO parental Ca | GPR7 antag cf | MCHR1 antagonist
CC1(C)CCCC2(C)C1CCC1(C)OC(=O)CCC12 (configuration not stated) | x | 4 | -16 | x | x | x | x | x
COc1ccc(CN2C[C@@]3(O)CC[C@@H](O)[C@@H](OC)[C@@H]3[C@@](C)(O)[C@@H]2CC=C(C)C)cc1 | x | 1 | -19 | x | x | x | x | x
COc1cc(CN(CCN(C)C)Cc2ccccc2)ccc1OCc1ccccc1 | 44* | 24 | -9 | -6 | -20 | -16 | 57* | 34*
CC(NCCC(c1ccccc1)c1ccccc1)c1ccccc1 (configuration not stated) | 28* | 20 | 27 | 16 | -24 | 0 | 51* | 55*
COc1ccc(NC2CC(=O)N(C(C)C)C2=O)cc1 (configuration not stated) | 24* | 0 | -6 | -2 | -5 | -18 | -2 | 9
COc1ccc(CCC(C)NCc2ccc(Cl)c(Cl)c2)cc1 (configuration not stated) | 14 | 21 | 1 | 7 | -20 | 2 | x | x
O=C1NC[C@H](CCCCN2C[C@H](Cc3ccccc3)N(CC3CCCCC3)C(=O)C2=O)N(CCc2ccccc2)C1=O | x | 0 | -6 | x | x | x | x | x
CC1(C(=O)NS(=O)(=O)c2ccc(Cl)s2)CCN1C(=O)C1(c2ccccc2)CCCC1 (configuration not stated) | x | 0 | -7 | x | x | x | x | x
CCC(=O)N(C(=O)CC)N1CCN(c2ccncc2S(=O)(=O)N2CCCCC2)CC1 | 34* | 3 | -4 | 14 | -31 | -19 | 45* | 30*
O=C(NC1CCCCC1)C(c1ccccc1F)N(Cc1ccco1)C(=O)Cn1nnc2ccccc21 (configuration not stated) | 29* | 5 | 3 | 21 | -27 | -31 | 43* | 31*
CCOCCCn1c(=N)c(C(=O)NCc2ccc3c(c2)OCO3)cc2c(=O)n3ccccc3nc21 | 22* | 0 | 23 | x | x | x | 29* | 19
Oc1ccc(/C=N/Nc2ccnc3cc(Cl)ccc23)c(O)c1O | -10 | 8 | 3 | 3 | -24 | -10 | x | x
O=C(Nc1ccc([N+](=O)[O-])cc1)Nc1ccc(OC(F)F)c(Cl)c1 | 23* | 8 | 60* | 76* | 84* | 100* | 72* | 75*
O=C(CCC(=O)N1CCSc2ccccc21)Nc1ccc(F)cc1 | 32* | 7 | 20 | 3 | -27 | -13 | -2 | 5
O=C1NCCOC(=O)[C@H](Cc2ccc(F)cc2)CC/C=C/C[C@H]1CC(=O)N(CCO)Cc1ccccc1 | x | 1 | 13 | 8 | -29 | -20 | x | x
Cc1cc(C[n+]2cc(Cl)ccc2N)c2ncccc2c1 | 23* | 0 | -7 | 11 | -5 | -17 | 29* | 24*
C=CCN1C(=O)c2n[nH]c(COC)c2C1c1cccc(C(F)(F)F)c1 (configuration not stated) | x | 1 | -13 | x | x | x | x | x
COc1ccccc1NC(=O)Nc1nc(C(N)CCc2ccccc2)cs1 (configuration not stated) | x | 8 | 9 | x | x | x | x | x
CSCCC(NC(=O)OCc1ccccc1)C(=O)NC(Cc1c[nH]c2ccccc12)C(=O)O (configuration not stated) | x | 1 | -28 | x | x | x | x | x
CC1CCCN(S(=O)(=O)c2ccc(C(=O)Nc3nnc(-c4ccco4)o3)cc2)C1 (configuration not stated) | -1 | 1 | 5 | 21 | -21 | -6 | x | x
Cc1nc2ccc(C(=O)N3CCCC(CO)(Cc4ccc(F)cc4F)C3)cc2nc1C (configuration not stated) | 32* | 6 | 4 | 11 | -35 | -19 | -10 | 12
COc1cccc(C(O)c2nc(-c3cccc(C(C)C)c3)cs2)c1 (configuration not stated) | x | 0 | 24 | x | x | x | x | x
Cc1ccc(C)c(N2CCN(C(=O)C3CCN(S(=O)(=O)c4c(C)noc4C)CC3)CC2)c1 | 32* | 2 | -7 | 19 | 7 | 22 | 21 | 47*
CN(CCc1ccccc1)C(c1cc2ccccc2o1)c1nnnn1C(C)(C)C (configuration not stated) | x | 2 | 34 | x | x | x | x | x
COc1ccc(CSc2nnnn2-c2ccc(C(N)=O)cc2)cc1[N+](=O)[O-] | 36* | 0 | 4 | 1 | 14 | 13 | 7 | 39*
SMILES | GPR7 antag | TAAR1 agonist | TAAR1 antagonist | OX1R antag-1 | OX1R antag-2 | CHO parental Ca | GPR7 antag cf | MCHR1 antagonist
S=C(NCCc1cccc(Cl)c1)NCc1ccccc1 | 23* | x | x | x | x | x | 14 | 20
CCN(CC)c1ccc(/C=C/c2ccc3ccc(OC)cc3[n+]2CC)cc1 | 47* | 7 | 6 | 33 | 28 | 59* | 65* | 65*
CCn1c(SCC(=O)c2[nH]c(C)c(C(C)=O)c2C)nnc1-c1cccs1 | -1 | 22 | 21 | 11 | -12 | 5 | x | x
COc1ccc(Oc2ccc(/C=C/C(=O)c3ccc(O)cc3)cc2[N+](=O)[O-])cc1 | 26* | 1 | 30 | 43 | 5 | 5 | 77* | 87*
NC(=O)c1ccc(NC(=O)c2cnc3ccccc3n2)cc1 | -9 | 3 | -13 | 30 | -23 | -15 | x | x
CN(C)C(=S)Oc1ccccc1C1SCCS1 | x | -1 | -7 | x | x | x | x | x
C=CCOc1ccccc1C(=O)/C=C1/C(=O)Nc2ccccc21 | 37* | 2 | 12 | 20 | 17 | 33* | 59* | 82*
CN1CCN(C2=Cc3ccccc3Sc3cc(F)ccc32)CC1 | 0 | 33 | 1 | 13 | -5 | 5 | x | x
CCN(CC)CCCNc1ccc(-c2nnc(-c3ccc(OCC(C)C)cc3)o2)cn1 | 38* | -1 | 8 | 18 | -2 | -5 | 22 | 48*
CCCN(CCC)C(=O)c1cc([N+](=O)[O-])cc2c1-c1ccc([N+](=O)[O-])cc1C2=C(C#N)C#N | -8 | -1 | -22 | 25 | -29 | -13 | x | x
CCCOc1ccc(N2C(=O)CC(N3CCN(c4nc5ccccc5s4)CC3)C2=O)cc1 (configuration not stated) | 42* | 6 | 1 | 16 | -24 | -32 | -3 | 33*
CCn1nc(C(C)C)cc1C(=O)N1CCCC(CO)(Cc2ccc(F)cc2F)C1 (configuration not stated) | 28* | 5 | -8 | 44* | 3 | -21 | 10 | 27*
COc1ccc(CCN2C(=O)c3ccccc3C2c2nnnn2Cc2ccccc2)cc1OC (configuration not stated) | x | 13 | 20 | x | x | x | x | x
Cc1cc([N+](=O)[O-])cc(C)c1OCC(=O)N/N=C/c1ccc(OC(=O)c2ccccc2)cc1 | x | -1 | -42 | 11 | 2 | -2 | x | 9
COCCn1c(SCC(=O)N2CCCCC2)nc2c(c1=O)SCC2 | -12 | -1 | -12 | 9 | -19 | -10 | x | x
CCCN(CCC)C1=CC(=[N+]2CCCC2)CC(C)(C)C1 | 52* | 1 | 13 | 10 | -15 | -2 | 58* | 51*
CCCCCc1ccc(-c2cn(Cc3ccc([N+](=O)[O-])cc3)nn2)cc1 | 33* | x | x | 18 | -20 | -5 | 37* | 57*
COc1ccccc1N1CCN(C(=O)c2cc(S(=O)(=O)N3CCCCC3)ccc2C)CC1 | x | 11 | 24 | 6 | -18 | -24 | x | x
